Furin inhibitor = inhibitors of human furin; actives 0.061% (n = 220,000); inhibition, % at 20 µM or 30 µM; AID 463115; P09958; purified furin, fluorogenic substrate cleavage; in the data active = inhibition above about 25%
Cl transport mod = modulates chloride dependent transport by human KCC2 | Q9H2X9 | KCC2 cells, thallium flux FluoZin-2 fluorescence | B-score of Tl+ flux slope (higher = more flux/activation; lower = inhibition) at 10 µM | actives 2.2% (n = 190,000);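 active = thallium flux slope and its plate-corrected score both differing from the plate sample mean at a set confidence after two filtering rounds, in either direction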;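 note: slope of fluorescence scaled to starting intensity during 10 to 20 s after thallium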
Target sequence (Q9H2X9 whole entry, looked up): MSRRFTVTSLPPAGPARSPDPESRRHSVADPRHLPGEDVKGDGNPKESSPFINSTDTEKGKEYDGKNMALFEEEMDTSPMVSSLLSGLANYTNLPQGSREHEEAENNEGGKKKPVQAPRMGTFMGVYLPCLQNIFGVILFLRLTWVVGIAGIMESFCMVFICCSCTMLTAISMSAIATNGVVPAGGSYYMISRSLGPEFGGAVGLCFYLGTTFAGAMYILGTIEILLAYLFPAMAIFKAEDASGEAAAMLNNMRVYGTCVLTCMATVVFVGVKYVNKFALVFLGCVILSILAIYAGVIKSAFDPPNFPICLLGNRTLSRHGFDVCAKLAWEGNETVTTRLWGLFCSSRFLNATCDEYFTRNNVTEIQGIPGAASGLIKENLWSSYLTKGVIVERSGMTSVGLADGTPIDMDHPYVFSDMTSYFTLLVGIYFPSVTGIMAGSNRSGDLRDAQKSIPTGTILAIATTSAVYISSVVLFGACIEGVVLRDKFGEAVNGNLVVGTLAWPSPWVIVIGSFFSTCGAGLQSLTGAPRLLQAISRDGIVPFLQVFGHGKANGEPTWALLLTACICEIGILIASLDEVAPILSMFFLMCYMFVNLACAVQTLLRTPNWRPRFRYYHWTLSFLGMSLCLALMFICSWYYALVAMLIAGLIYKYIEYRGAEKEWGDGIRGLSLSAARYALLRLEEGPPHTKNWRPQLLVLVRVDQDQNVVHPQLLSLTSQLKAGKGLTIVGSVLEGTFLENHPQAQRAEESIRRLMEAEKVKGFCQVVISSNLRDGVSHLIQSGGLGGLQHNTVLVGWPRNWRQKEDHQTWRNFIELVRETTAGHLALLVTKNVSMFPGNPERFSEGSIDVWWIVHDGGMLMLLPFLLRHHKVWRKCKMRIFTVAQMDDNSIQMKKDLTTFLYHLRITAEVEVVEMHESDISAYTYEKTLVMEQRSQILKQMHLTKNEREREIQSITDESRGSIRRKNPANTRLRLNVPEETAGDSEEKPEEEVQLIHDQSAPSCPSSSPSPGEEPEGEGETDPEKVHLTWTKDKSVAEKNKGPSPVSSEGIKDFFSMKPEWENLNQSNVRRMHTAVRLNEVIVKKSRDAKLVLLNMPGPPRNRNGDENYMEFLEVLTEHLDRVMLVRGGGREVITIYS
NPY Y1 blocker = blocks the human neuropeptide Y Y1 receptor | AID 1040 | inhibition, % at 3.6 µM | actives 1% (n = 200,000) | HEK293-CNG Y1 cells, membrane potential fluorescence; NPY at EC95, then isoproterenol;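 active = inhibition above the campaign mean inhibition of all tested compounds plus 3 SD, cut at about 20% in these data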;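 note: 0% = DMSO wells given NPY plus isoproterenol and 100% = isoproterenol alone without NPY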
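material = HEK293 cells with Y1 receptor plus CNG channel | also added = NPY 25 nM then isoproterenol 1 µM plus Ro 20-1724 25 µM | schedule = dye 3 h, compound 60 min room temperature, stimulation 45 min | measured by = membrane potential fluorescence | benchmarks = high control isoproterenol alone, low control NPY with isoproterenol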
NPY-Y1 PAM-ag = potentiates or activates human NPY-Y1 receptor | actives 0.37% (n = 220,000) | NPY-Y1 expressing cells, potentiator/agonist activation | activation, % at 3.6 µM; in the data active = activation above about 33%, passing the limit was not always enough;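 note: cells stimulated with NPY at EC10 then isoproterenol at EC100; 0% = low agonist plus stimulus and 100% = saturating agonist plus stimulus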
NPY-Y2 antag = antagonists of human neuropeptide Y receptor Y2 | P49146 | NPY-Y2 expressing cells, antagonist mode | actives 0.99% (n = 140,000) | inhibition, % at 2.7 µM;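 note: 0% = vehicle with agonist challenge and 100% = reference antagonist with challenge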
NPY2 pot ag = human NPY-Y2 potentiation or agonism, primary screen; AID 1359; cells expressing NPY-Y2, potentiator/agonist read-out; actives 0.45% (n = 220,000); P49146; activation, % at 3.6 µM; in the data active = activation above about 27%;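 note: cells stimulated with NPY near EC25 plus isoproterenol at EC100; 0% = vehicle plus submaximal agonist and 100% = vehicle plus saturating agonist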
NPY-Y1 ant conf = confirmation of human neuropeptide Y receptor Y1 antagonists; HEK293-CNG NPY-Y1, membrane potential fluorescence, cAMP; NPY challenge against isoproterenol-raised cAMP; AID 1254; shares compounds with NPY Y1 blocker; inhibition, % at 3.6 µM; actives 21% (n = 1,200); in the data active = inhibition above about 20%;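 note: 0% = vehicle with agonist plus stimulus and 100% = stimulus alone without agonist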
NPY2 antag ctr = antagonizes human NPY-Y2, counter-screen to NPY-Y1 antagonists; actives 28% (n = 1,200); inhibition, % at 3.6 µM; shares compounds with NPY Y1 blocker; HEK293 NPY-Y2 CNG membrane potential fluorescence, antagonism; cells given NPY, then isoproterenol;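 note: 0% = DMSO with agonist challenge and 100% = reference antagonist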
Starred values were filed as active, the others as inactive. Hits are enriched below; roughly 3.7% of the tested compounds scored in any of these assays. Cut-off read from the data, not from the text of the source, unless noted: active = inhibition above about 17%; inactive = the rest.

Screening CN(Cc1c(C(=O)N2CCc3ccccc3C2)nc2ccc(Cl)cn12)C(C1CC1)C1CC1 returned Furin inhibitor -18, Cl transport mod -0.12, NPY Y1 blocker 25*, NPY-Y1 PAM-ag -14, NPY2 pot ag -7, NPY-Y1 ant conf 14 and NPY2 antag ctr 12.
O=S(=O)(/N=C(/c1ccccc1)N1CCCCC1)c1ccccc1 was read as Furin inhibitor -24, Cl transport mod 0.52, NPY Y1 blocker -3, NPY-Y1 PAM-ag -11, NPY-Y2 antag 3 and NPY2 pot ag -4.
Screening COc1ccc(C(=O)NC(=S)Nc2ccc(CN3CCCCC3)cc2)cc1Cl returned Furin inhibitor -15, Cl transport mod 0.9, NPY Y1 blocker 28*, NPY-Y1 PAM-ag -39, NPY2 pot ag -40, NPY-Y1 ant conf 14 and NPY2 antag ctr 23*.
COc1cccc(-c2cc(C(=O)Nc3nc4ccccc4s3)c3ccccc3n2)c1 was read as Furin inhibitor -25, Cl transport mod 1.3, NPY Y1 blocker 31*, NPY-Y1 PAM-ag -135, NPY-Y2 antag 16, NPY2 pot ag -135, NPY-Y1 ant conf 26* and NPY2 antag ctr 38*.
Screening O=c1cnn([C@@H]2O[C@H](CO)[C@@H](O)[C@H]2O)c(=O)[nH]1 returned Furin inhibitor -10, Cl transport mod 0.6, NPY Y1 blocker 70*, NPY-Y1 PAM-ag 2, NPY-Y2 antag -1, NPY2 pot ag -2, NPY-Y1 ant conf -1 and NPY2 antag ctr 1.
For Cc1cc2c(=O)n(Cc3ccco3)c(SCC(=O)N3CCCc4ccccc43)nc2s1 the results were Furin inhibitor -12, Cl transport mod -1.7, NPY Y1 blocker 22*, NPY-Y1 PAM-ag -8, NPY-Y2 antag 8, NPY2 pot ag -12, NPY-Y1 ant conf 1 and NPY2 antag ctr 4.
Screening CCc1c(O)nc(SCC(=O)Nc2ccccc2)n(-c2ccccc2)c1=O returned Furin inhibitor -26, Cl transport mod -1.1, NPY Y1 blocker 2, NPY-Y1 PAM-ag -2, NPY-Y2 antag 2 and NPY2 pot ag 5.
COC(=O)CC1=C(C(=O)OC)[C@@H](c2ccccc2[N+](=O)[O-])C(C#N)=C(N)O1 was read as Furin inhibitor -30, Cl transport mod 0.095, NPY-Y1 PAM-ag 10 and NPY2 pot ag -4.
Screening Cc1ccc(NC(=S)c2nc3ccccc3s2)cc1 returned Furin inhibitor -4, Cl transport mod 3.4, NPY Y1 blocker 5, NPY-Y1 PAM-ag -10, NPY-Y2 antag 10 and NPY2 pot ag -29.
Screening Cc1cc(NC(=O)CSc2nc(CCC3CCCC3)nc3ccccc23)no1 returned Furin inhibitor -21, Cl transport mod -2.6, NPY Y1 blocker 13, NPY-Y1 PAM-ag -48, NPY-Y2 antag 2 and NPY2 pot ag 0.
Screening CC(C)(OC1OC(CO)C(O)C(O)C1O)[C@H]1Oc2ccc3ccc(=O)oc3c2[C@H]1O (some centres not stated) returned Furin inhibitor -39, Cl transport mod 0.84, NPY Y1 blocker 1, NPY-Y1 PAM-ag 4, NPY-Y2 antag 1 and NPY2 pot ag -8.
Screening CC(C)CN1CCN(Cc2cccn2-c2ccc(Cl)cn2)CC1CCO (configuration not stated) returned Furin inhibitor -11, Cl transport mod -0.29, NPY Y1 blocker 33*, NPY-Y1 PAM-ag -19, NPY2 pot ag -21, NPY-Y1 ant conf 8 and NPY2 antag ctr 8.
`COc1cc(/C=N/NC(N)=O)ccc1OCC(=O)Nc1cc(C)c(C)cc1Br` gave Furin inhibitor -16, Cl transport mod -0.21, NPY Y1 blocker -3, NPY-Y1 PAM-ag 3 and NPY2 pot ag -7.
For COc1ccc(-n2nnnc2-c2cccc(OC)c2)cc1 the results were Furin inhibitor -13, Cl transport mod -1.3, NPY Y1 blocker 24*, NPY-Y1 PAM-ag 0, NPY-Y2 antag 5, NPY2 pot ag -15, NPY-Y1 ant conf 4 and NPY2 antag ctr 29*.
